In test [1] the target is T1, Adrenergic receptor alpha-2 (Rattus norvegicus, UniProt P22086+P19328+P22909).
T1 sequence (P22086 whole entry): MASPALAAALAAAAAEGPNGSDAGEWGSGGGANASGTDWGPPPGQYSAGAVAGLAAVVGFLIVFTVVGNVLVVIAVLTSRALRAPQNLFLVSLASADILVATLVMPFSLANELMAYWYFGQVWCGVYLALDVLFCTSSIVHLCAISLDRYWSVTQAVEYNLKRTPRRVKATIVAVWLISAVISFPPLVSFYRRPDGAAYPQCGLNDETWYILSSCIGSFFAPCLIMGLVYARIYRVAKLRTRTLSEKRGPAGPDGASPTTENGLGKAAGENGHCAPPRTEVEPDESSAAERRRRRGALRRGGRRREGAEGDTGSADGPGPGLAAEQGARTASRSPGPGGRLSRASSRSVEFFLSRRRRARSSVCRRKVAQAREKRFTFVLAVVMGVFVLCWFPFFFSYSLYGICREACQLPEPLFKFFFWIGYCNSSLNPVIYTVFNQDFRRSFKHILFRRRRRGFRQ
T1 sequence (P19328 whole entry): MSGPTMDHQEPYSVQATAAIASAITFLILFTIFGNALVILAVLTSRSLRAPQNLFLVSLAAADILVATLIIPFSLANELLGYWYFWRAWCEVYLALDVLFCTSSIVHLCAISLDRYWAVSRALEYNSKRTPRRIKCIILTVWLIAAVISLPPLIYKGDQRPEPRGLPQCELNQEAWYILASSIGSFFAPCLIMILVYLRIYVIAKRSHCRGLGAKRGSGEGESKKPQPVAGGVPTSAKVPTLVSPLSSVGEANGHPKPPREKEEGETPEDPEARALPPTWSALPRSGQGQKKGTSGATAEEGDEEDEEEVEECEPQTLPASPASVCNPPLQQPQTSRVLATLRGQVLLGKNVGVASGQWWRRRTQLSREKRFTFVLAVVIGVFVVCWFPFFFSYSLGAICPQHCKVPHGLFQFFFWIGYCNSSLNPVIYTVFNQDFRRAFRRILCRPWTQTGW
T1 sequence (P22909 whole entry): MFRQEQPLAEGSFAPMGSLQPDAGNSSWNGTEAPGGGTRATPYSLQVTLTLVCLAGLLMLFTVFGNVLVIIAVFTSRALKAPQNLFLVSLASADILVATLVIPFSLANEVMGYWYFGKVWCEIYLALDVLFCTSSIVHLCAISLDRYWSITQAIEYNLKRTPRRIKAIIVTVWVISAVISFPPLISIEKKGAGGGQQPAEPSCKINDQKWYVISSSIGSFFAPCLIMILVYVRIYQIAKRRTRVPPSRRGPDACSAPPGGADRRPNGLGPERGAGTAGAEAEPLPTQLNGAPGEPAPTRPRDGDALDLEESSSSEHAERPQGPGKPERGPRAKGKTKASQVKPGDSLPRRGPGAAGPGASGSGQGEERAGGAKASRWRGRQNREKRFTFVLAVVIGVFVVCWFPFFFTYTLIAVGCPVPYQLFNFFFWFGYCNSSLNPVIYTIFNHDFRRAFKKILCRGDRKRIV
Briefly: Displacement of [3H]-RX 821002 from alpha2-AR in Sprague-Dawley rat brain membranes after 30 mins by liquid scintillation counting. Type of test: cell membranes, Membrane. The gist of the method:
(§1)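 Radioligand competition binding with pKi determined by displacement. I1 sites: [125I]-p-iodoclonidine on rat kidney membranes. I2 sites: [3H]-2-BFI on rat brain membranes. α2-ARs: [3H]-RX821002 on rat brain membranes.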
On the technique in general: Displacement assays read how much labelled ligand stays bound in the presence of the test substance.

The next test addresses Nischarin (Rattus norvegicus, UniProt Q4G017). The experiment in a line: Displacement of [125I]-p-iodoclonidine from I1 receptor imidazoline binding site in Sprague-Dawley rat kidney cell membranes after 30 mins by liquid scintillation counting. In short, it runs like this:
as §1

Test [2] can be described thus: Displacement of [3H]-2-BFI from I2 receptor imidazoline binding site in Sprague-Dawley rat brain membranes after 30 mins by liquid scintillation counting. Type of test: cell membranes, Membrane. In short, it runs like this:
as §1

Test [3] is described as follows: Reduction in morphine dependence expression in CD1 mouse assessed as inhibition of naloxone-precipitated jumping at 10 mg/kg, ip administered acutely 15 mins prior to naloxone challenge relative to control. Format: functional, organism-based.
Test [4] in a line: Reduction in morphine dependence expression in CD1 mouse assessed as inhibition of naloxone-precipitated rearing frequency at 5 mg/kg, ip administered acutely 15 mins prior to naloxone challenge relative to control. Type of test: functional, organism-based.
The nature of test [5]: Reduction in morphine dependence expression in CD1 mouse assessed as inhibition of naloxone-precipitated forepaw tremor frequency at 5 mg/kg, ip administered acutely 15 mins prior to naloxone challenge relative to control. Format: functional, organism-based.
Test [6] is described as follows: Reduction in morphine dependence expression in CD1 mouse assessed as inhibition of naloxone-precipitated teeth chattering frequency at 5 mg/kg, ip administered acutely 15 mins prior to naloxone challenge relative to control. Format: functional, organism-based.
The nature of test [7]: Reduction in morphine dependence expression in CD1 mouse assessed as inhibition of naloxone-precipitated rearing frequency at 10 mg/kg, ip administered acutely 15 mins prior to naloxone challenge relative to control. Type of test: functional, organism-based.
Test [8] can be described thus: Reduction in morphine dependence expression in CD1 mouse assessed as inhibition of naloxone-precipitated forepaw tremor frequency at 10 mg/kg, ip administered acutely 15 mins prior to naloxone challenge relative to control. Format: functional, organism-based.
The nature of test [9]: Reduction in morphine dependence expression in CD1 mouse assessed as inhibition of naloxone-precipitated teeth chattering frequency at 10 mg/kg, ip administered acutely 15 mins prior to naloxone challenge relative to control. Format: functional, organism-based.
In test [10] the test system is Mus musculus. The experiment in a line: Reduction in morphine dependence acquisition in CD1 mouse assessed as inhibition of naloxone-precipitated jumping at 10 mg/kg, ip administered 15 mins prior to each morphine challenge. Format: functional, organism-based. In short, it runs like this:
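Acquisition protocol in mice given repeated morphine. Test drug at 5 or 10 mg/kg i.p. was given 15 min before each morphine injection. Withdrawal was then precipitated with naloxone and jumping frequency counted. Data are mean ± SEM of 6–10 animals, compared with the morphine group.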

Test [11] deals with Mus musculus. The experiment in a line: Reduction in morphine dependence acquisition in CD1 mouse assessed as inhibition of naloxone-precipitated rearing frequency at 5 mg/kg, ip administered 15 mins prior to each morphine challenge relative to control. Format: functional. In short, it runs like this: (§2)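 Mice received i.p. test compound (5 or 10 mg/kg) 15 min before each of repeated morphine injections, with vehicle and morphine-only controls. Withdrawal was then precipitated with naloxone. Jumping frequency and somatic signs (rearing, forepaw tremor, teeth chattering; summed frequency) were scored and compared with the morphine group. Data are mean ± SEM of 6–10 animals.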

For test [12], the system named is Mus musculus. Briefly: Reduction in morphine dependence acquisition in CD1 mouse assessed as inhibition of naloxone-precipitated forepaw tremor frequency at 5 mg/kg, ip administered 15 mins prior to each morphine challenge relative to control. Format: functional. The gist of the method:
as §2

The test system of test [13] is Mus musculus. The experiment in a line: Reduction in morphine dependence acquisition in CD1 mouse assessed as inhibition of naloxone-precipitated teeth chattering frequency at 5 mg/kg, ip administered 15 mins prior to each morphine challenge relative to control. Type of test: functional. The gist of the method: as §2
The test system of test [14] is Mus musculus. Briefly: Reduction in morphine dependence acquisition in CD1 mouse assessed as inhibition of naloxone-precipitated rearing frequency at 10 mg/kg, ip administered 15 mins prior to each morphine challenge relative to control. Format: functional. In short, it runs like this:
as §2

Test [15] relates to Mus musculus. Briefly: Reduction in morphine dependence acquisition in CD1 mouse assessed as inhibition of naloxone-precipitated forepaw tremor frequency at 10 mg/kg, ip administered 15 mins prior to each morphine challenge relative to control. Format: functional. The gist of the method: as §2
Test [16] relates to Mus musculus. Briefly: Reduction in morphine dependence acquisition in CD1 mouse assessed as inhibition of naloxone-precipitated teeth chattering frequency at 10 mg/kg, ip administered 15 mins prior to each morphine challenge relative to control. Type of test: functional. The gist of the method: as §2
Test [17] is described as follows: Displacement of [3H]idazoxan from I2 receptor imidazoline binding site in rabbit kidney membranes after 45 mins by […]. Format: cell membranes, Oryctolagus cuniculus, Membrane.
The target in test [18] is T1, Adrenergic receptor alpha-2. The experiment in a line: Displacement of [3H]-clonidine from alpha2-AR in rat brain cortical membranes after 45 mins by liquid scintillation counting. Format: cell membranes.

Active and inactive are the calls of the source. No cut-off for these calls is given here.

Experimental findings from ChEMBL document CHEMBL3853360, “Combined Interactions with I1-, I2-Imidazoline Binding Sites and α2-Adrenoceptors To Manage Opioid Addiction” (ACS Med Chem Lett, 2016) are described below.

As a reminder, the pKi is the negative decadic logarithm of the Ki, by convention in mol/L. Higher therefore signals a low Ki. Broadly, the Ki is a measure of affinity in units of concentration, obtained from inhibition or displacement. A low value points to tighter binding. The term inhibition denotes the share of the control response that was lost under treatment. The inhibition in vivo is the relative decrease from the control value, in per cent.

Sequence of Nischarin (Q4G017 whole entry): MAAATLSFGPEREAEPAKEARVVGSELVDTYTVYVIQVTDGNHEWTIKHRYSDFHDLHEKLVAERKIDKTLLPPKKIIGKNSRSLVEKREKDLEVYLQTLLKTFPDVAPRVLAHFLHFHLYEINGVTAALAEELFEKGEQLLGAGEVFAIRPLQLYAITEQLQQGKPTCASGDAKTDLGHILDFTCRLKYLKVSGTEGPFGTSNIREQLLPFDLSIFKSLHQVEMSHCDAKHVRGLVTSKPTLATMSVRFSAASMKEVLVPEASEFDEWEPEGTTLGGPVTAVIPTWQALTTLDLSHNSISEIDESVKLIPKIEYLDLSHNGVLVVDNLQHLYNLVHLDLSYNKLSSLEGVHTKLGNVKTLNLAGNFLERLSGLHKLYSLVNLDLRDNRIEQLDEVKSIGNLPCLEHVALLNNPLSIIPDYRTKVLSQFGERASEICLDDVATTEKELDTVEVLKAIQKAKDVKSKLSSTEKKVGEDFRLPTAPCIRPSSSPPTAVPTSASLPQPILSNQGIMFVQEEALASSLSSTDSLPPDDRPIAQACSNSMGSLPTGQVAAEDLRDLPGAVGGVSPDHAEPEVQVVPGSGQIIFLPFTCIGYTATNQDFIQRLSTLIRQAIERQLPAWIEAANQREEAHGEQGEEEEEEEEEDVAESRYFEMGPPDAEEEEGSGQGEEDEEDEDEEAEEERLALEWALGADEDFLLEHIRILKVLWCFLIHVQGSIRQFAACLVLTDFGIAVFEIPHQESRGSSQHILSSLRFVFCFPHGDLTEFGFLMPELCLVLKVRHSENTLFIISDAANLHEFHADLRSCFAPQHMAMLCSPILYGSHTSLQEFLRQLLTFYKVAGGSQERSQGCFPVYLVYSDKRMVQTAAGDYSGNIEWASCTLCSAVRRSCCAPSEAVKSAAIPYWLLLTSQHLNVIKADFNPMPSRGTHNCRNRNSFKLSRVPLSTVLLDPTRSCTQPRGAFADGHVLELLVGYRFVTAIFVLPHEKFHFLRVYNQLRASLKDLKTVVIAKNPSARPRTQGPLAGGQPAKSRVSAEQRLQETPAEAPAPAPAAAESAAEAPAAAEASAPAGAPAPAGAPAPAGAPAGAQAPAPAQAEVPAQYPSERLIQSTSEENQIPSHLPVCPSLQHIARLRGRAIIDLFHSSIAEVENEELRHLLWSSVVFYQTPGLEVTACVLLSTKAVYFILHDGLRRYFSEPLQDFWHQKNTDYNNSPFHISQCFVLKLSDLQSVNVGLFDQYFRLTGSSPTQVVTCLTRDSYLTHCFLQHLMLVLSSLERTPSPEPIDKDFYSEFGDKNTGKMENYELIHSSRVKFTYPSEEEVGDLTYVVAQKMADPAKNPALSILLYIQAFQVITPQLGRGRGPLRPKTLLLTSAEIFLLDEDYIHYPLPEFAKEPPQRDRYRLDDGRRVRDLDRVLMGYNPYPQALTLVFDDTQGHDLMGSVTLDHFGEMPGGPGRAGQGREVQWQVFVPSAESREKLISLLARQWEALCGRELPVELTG

As for `Cc1ccccc1/C=C/C1=NCCN1`, the pKi in test [1] is < 6; in test [2], 9.11. On Nischarin, this compound showed a Ki of 17.8 nM. In addition, the inhibition stood at 90% in test [3]; 50% in test [4]; 50% in [5]; 50% in [6]; 50% in [7]; 50% in [8]. The inhibition in [9] was found to be 50%. In the test with Mus musculus [10], the inhibition entry was “Active”. Besides, the inhibition in vivo at 5 mg/kg with Mus musculus [11], with Mus musculus [12] and in the test with Mus musculus [13] was 34% in each case. For the same compound, the inhibition in vivo at 10 mg/kg in the test on Mus musculus [14], in the test on Mus musculus [15] and in the test on Mus musculus [16] was 46% in each case.

In the case of `C(=C\c1ccccc1)/C1=NCCN1` [TRACIZOLINE], the results for the pKi in test [17] and in test [18] were 8.72 and < 6, respectively.
